Assay results published in ChEMBL document CHEMBL3272093, “Antibacterial halogenoacetyl derivatives of amino acids and simple peptides” (1977).
Values after ≈ are worked out from the molar mass of the structure shown. Active and inactive are the calls of the source. The calls are words filed in the database; no cut-off is given here.

Legend:
[1] = test system: Escherichia coli; experiment: Antibacterial activity against Escherichia coli assessed as inhibition of growth after 18 hrs by broth culture method; assay type: functional
Summary of the method: (§1)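 Broth dilution in 0.5 mL Sensitivity Test Broth, inoculated with 0.2 mL of a 10^-4 dilution of an 18-h broth culture. MIC read after 18-h incubation as the lowest concentration preventing growth.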

[2] = molecular target: T1, D-alanyl-D-alanine carboxypeptidase DacA (Geobacillus stearothermophilus) (UniProt Q05523); experiment: Inhibition of Bacillus stearothermophilus DD-carboxypeptidase using UDP-N-acetylmuramyl-L-alanyl-meso-diaminopimeloyl-D-alanyl-D-alanine as substrate at 10 to 100 ug/ml
T1 sequence (whole entry): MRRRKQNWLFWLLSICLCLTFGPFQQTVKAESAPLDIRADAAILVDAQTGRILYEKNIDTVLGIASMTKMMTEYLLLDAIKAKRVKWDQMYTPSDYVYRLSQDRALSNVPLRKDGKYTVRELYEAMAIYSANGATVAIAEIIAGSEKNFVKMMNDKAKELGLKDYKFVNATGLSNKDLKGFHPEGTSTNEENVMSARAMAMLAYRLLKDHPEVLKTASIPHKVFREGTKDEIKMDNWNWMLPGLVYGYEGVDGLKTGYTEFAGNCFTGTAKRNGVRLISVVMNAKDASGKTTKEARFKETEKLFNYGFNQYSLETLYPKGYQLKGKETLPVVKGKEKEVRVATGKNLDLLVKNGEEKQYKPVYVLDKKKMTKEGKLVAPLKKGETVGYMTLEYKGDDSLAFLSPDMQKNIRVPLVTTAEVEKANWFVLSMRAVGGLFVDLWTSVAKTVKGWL
Summary of the method: (§2)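 Enzymes tested for release of D-alanine, measured with D-amino acid oxidase. Compounds assayed at 10 and 100 μg/mL. Substrates: Ac2-L-Lys-D-Ala-D-Ala for the Streptomyces R61 enzyme; UDP-N-acetylmuramyl-L-alanyl-meso-diaminopimeloyl-D-alanyl-D-alanine for the B. stearothermophilus and S. typhimurium enzymes.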

[3] = test system: Staphylococcus aureus; experiment: Antibacterial activity against Staphylococcus aureus assessed as inhibition of growth after 18 hrs by broth culture method; assay type: functional; summary of the method: as §1
[4] = molecular target: D-alanyl-D-alanine carboxypeptidase (Streptomyces sp. R61) (UniProt P15555); experiment: Inhibition of Streptomyces R61 DD-carboxypeptidase using Ac2-L-Lys-D-Ala-D-Ala as substrate at 10 to 100 ug/ml; summary of the method: as §2
[5] = test system: Salmonella enterica subsp. enterica serovar Typhimurium; experiment: Inhibition of Salmonella typhimurium DD-carboxypeptidase using UDP-N-acetylmuramyl-L-alanyl-meso-diaminopimeloyl-D-alanyl-D-alanine as substrate at 10 to 100 ug/ml; summary of the method: as §2

Sequence of D-alanyl-D-alanine carboxypeptidase (Streptomyces sp. R61) (P15555 whole entry): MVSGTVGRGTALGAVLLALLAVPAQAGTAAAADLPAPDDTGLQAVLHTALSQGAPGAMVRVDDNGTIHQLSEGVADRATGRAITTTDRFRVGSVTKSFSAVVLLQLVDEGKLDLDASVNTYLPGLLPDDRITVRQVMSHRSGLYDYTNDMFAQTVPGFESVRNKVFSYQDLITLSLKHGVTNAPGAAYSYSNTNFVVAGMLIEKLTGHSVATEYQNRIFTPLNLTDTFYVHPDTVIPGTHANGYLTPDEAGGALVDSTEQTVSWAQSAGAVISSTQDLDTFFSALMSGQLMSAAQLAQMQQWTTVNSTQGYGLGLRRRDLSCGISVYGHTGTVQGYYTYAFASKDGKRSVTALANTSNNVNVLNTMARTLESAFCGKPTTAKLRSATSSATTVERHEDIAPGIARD

For C[C@@H](NC(=O)[C@@H](C)NC(=O)[C@H](CCCCN1C(=O)c2ccccc2C1=O)NC(=O)CI)C(=O)O, the MIC [1] was greater than 500 µg/mL, the inhibition [2] was “inactive” and the MIC [3] was 500 µg/mL (≈ 853 µM). The inhibition [4] was “inactive” and the inhibition [5] was “inactive”.
